Columns and labels:
Type in all cases: functional
Malme-3M [1] = assay: Cytotoxicity against human MALME-3M cells assessed as cell growth at 10^-5 M after 48 hrs by SRB assay; settings: read-out: Activity
SW-620 = assay: Growth inhibition of human SW620 cells after 48 hrs by SRB assay; settings: SW-620, 48 h; for CC50: read-out: LC50 (the source's name)
How it was run: (§1)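 Adherent NCI-60 lines grown in RPMI 1640 with 5% FBS, seeded at 5000–40,000 cells/well, and preincubated 24 h at 37 °C, 5% CO2. Compound, stocked in DMSO, given either once at 10^-5 M or at five 10-fold dilutions for 48 h. Cells fixed with cold TCA (final 10%), stained with 0.4% SRB, and read at 515 nm. GI50 taken as 50% reduction in net protein increase versus time-zero and control plates.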

Malme-3M [2] = assay: Growth inhibition of human MALME-3M cells after 48 hrs by SRB assay; settings: for CC50: read-out: LC50 (the source's name); how it was run: as §1
CAKI-1 [3] = assay: Growth inhibition of human Caki1 cells after 48 hrs by SRB assay; settings: CAKI-1, 48 h
How it was run: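 Same 48 h NCI-60 five-dose SRB protocol. Adherent lines were fixed with cold TCA at 10% final; suspension lines such as CCRF-CEM were fixed with 16% final TCA. Stain was 0.4% SRB in 1% acetic acid for 10 min, solubilized in 10 mM Tris base and read at 515 nm. GI50 came from log concentration–growth curves, solving [(Ti−Tz)/(C−Tz)]×100 = 50.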

TK-10 = assay: Growth inhibition of human TK10 cells after 48 hrs by SRB assay; settings: TK-10, 48 h; for CC50: read-out: LC50 (the source's name); how it was run: as §1
[4] = Cytotoxicity against human Hs 578T cells assessed as cell growth at 10^-5 M after 48 hrs by SRB assay; settings: read-out: Activity
How it was run: (§2)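 NCI-60 five-dose screen. Cells were grown in RPMI 1640 with 5% FBS and seeded at 5000–40,000 cells/well according to doubling time. They were pre-incubated 24 h at 37 °C in 5% CO₂, and time-zero (Tz) plates were TCA-fixed at drug addition. Five 10-fold dilutions of DMSO stock were applied for 48 h. Read-out was SRB staining, 515 nm absorbance, with percent growth calculated versus Tz and untreated control.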

BT-549 = assay: Cytotoxicity against human BT549 cells assessed as cell growth at 10^-5 M after 48 hrs by SRB assay; settings: BT-549, 48 h, read-out: Activity
How it was run: (§3)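 NCI-60 screen: lines kept in RPMI 1640 with 5% FBS, seeded at 5000–40,000 cells/well by doubling time, preincubated 24 h at 37 °C in 5% CO2. Time-zero plates TCA-fixed at drug addition. DMSO stocks diluted in medium, 48 h exposure. Fixation in cold TCA (final 10% adherent, 16% suspension), 0.4% SRB stain, solubilised in 10 mM Tris base, A515. Percent growth computed against control and time-zero.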

HOP-62 = assay: Cytotoxicity against human HOP62 cells assessed as cell growth at 10^-7 M after 48 hrs by SRB assay; settings: HOP-62, 48 h, read-out: Activity; how it was run: as §2
M14 = assay: Cytotoxicity against human M14 cells assessed as cell growth at 10^-7 M after 48 hrs by SRB assay; settings: M14, 48 h, read-out: Activity
NCI-H460 = assay: Cytotoxicity against human NCI-H460 cells assessed as cell growth at 10^-4 M after 48 hrs by SRB assay; settings: NCI-H460, 48 h, read-out: Activity
MDA-MB-435 [5] = assay: Cytotoxicity against human MDA-MB-435 cells assessed as cell growth at 10^-4 M after 48 hrs by SRB assay; settings: MDA-MB-435, 48 h, read-out: Activity
OVCAR-4 = assay: Cytotoxicity against human OVCAR4 cells assessed as cell growth at 10^-4 M after 48 hrs by SRB assay; settings: OVCAR-4, 48 h, read-out: Activity
OVCAR-5 = assay: Cytotoxicity against human OVCAR5 cells assessed as cell growth at 10^-4 M after 48 hrs by SRB assay; settings: OVCAR-5, 48 h, read-out: Activity
SK-OV-3 = assay: Cytotoxicity against human SKOV3 cells assessed as cell growth at 10^-7 M after 48 hrs by SRB assay; settings: SK-OV-3, 48 h, read-out: Activity
[6] = Cytotoxicity against human NCI-ADR-RES cells assessed as cell growth at 10^-8 M after 48 hrs by SRB assay; settings: read-out: Activity
A498 = assay: Cytotoxicity against human A498 cells assessed as cell growth at 10^-8 M after 48 hrs by SRB assay; settings: A498, 48 h, read-out: Activity; how it was run: as §3
DU-145 = assay: Cytotoxicity against human DU145 cells assessed as cell growth at 10^-8 M after 48 hrs by SRB assay; settings: DU-145, 48 h, read-out: Activity; how it was run: as §3
A549 = assay: Cytotoxicity against human A549 cells assessed as cell growth at 10^-6 M after 48 hrs by SRB assay; settings: A549, 48 h, read-out: Activity; how it was run: as §3
HCT-15 = assay: Cytotoxicity against human HCT15 cells assessed as cell growth at 10^-6 M after 48 hrs by SRB assay; settings: HCT-15, 48 h, read-out: Activity; how it was run: as §2
MDA-MB-435 [7] = assay: Cytotoxicity against human MDA-MB-435 cells assessed as cell growth at 10^-6 M after 48 hrs by SRB assay; settings: MDA-MB-435, 48 h, read-out: Activity
SK-MEL-2 = assay: Cytotoxicity against human SK-MEL-2 cells assessed as cell growth at 10^-6 M after 48 hrs by SRB assay; settings: SK-MEL-2, 48 h, read-out: Activity
CAKI-1 [8] = assay: Cytotoxicity against human Caki1 cells assessed as cell growth at 10^-6 M after 48 hrs by SRB assay; settings: CAKI-1, 48 h, read-out: Activity; how it was run: as §3
HCT-116 = assay: Growth inhibition of human HCT116 cells after 48 hrs by SRB assay; settings: HCT-116, 48 h; how it was run: as §1
MCF7 = assay: Cytotoxicity against human MCF7 cells assessed as cell growth at 10^-6 M after 48 hrs by SRB assay; settings: MCF7, 48 h, read-out: Activity
MDA-MB-468 = assay: Cytotoxicity against human MDA-MB-468 cells assessed as cell growth at 10^-6 M after 48 hrs by SRB assay; settings: MDA-MB-468, 48 h, read-out: Activity
HL-60 = assay: Cytotoxicity against human HL60 cells assessed as cell growth at 10^-5 M after 48 hrs by SRB assay; settings: HL-60, 48 h, read-out: Activity; how it was run: as §2
EKVX = assay: Cytotoxicity against human EKVX cells assessed as cell growth at 10^-5 M after 48 hrs by SRB assay; settings: read-out: Activity; how it was run: as §3
HOP-92 = assay: Cytotoxicity against human HOP92 cells assessed as cell growth at 10^-5 M after 48 hrs by SRB assay; settings: HOP-92, 48 h, read-out: Activity; how it was run: as §2

Compound | growth at 10 µM (Malme-3M [1]) | GI50 (SW-620) | TGI (SW-620) | CC50 (SW-620) | GI50 (Malme-3M [2]) | TGI (Malme-3M [2]) | CC50 (Malme-3M [2]) | GI50 (CAKI-1 [3]) | LC50 (50% lethal concentration) (CAKI-1 [3]) | TGI (CAKI-1 [3]) | GI50 (TK-10) | TGI (TK-10) | CC50 (TK-10) | growth at 10 µM [4] | growth at 10 µM (BT-549) | growth at 0.1 µM (HOP-62) | growth at 0.1 µM (M14) | growth at 100 µM (NCI-H460) | growth at 100 µM (MDA-MB-435 [5]) | growth at 100 µM (OVCAR-4) | other results
COc1ccc(-c2nn3cc(-c4ccc(O)cc4O)nc3s2)cc1 | -30% | 3.96 µM | > 100 µM | > 100 µM | 1.32 µM | 4.7 µM | > 100 µM | 2.07 µM | > 100 µM | 28.9 µM | 3.46 µM | 17.4 µM | > 100 µM | -2% | 12% | 91% | 96% | 2% | -38% | -22% | growth at 100 µM (OVCAR-5): 2%; growth at 0.1 µM (SK-OV-3): 94%; growth at 0.01 µM [6]: 101%; growth at 0.01 µM (A498): 82%; growth at 0.01 µM (DU-145): 106%; growth at 1 µM (A549): 86%; growth at 1 µM (HCT-15): 93%; growth at 1 µM (MDA-MB-435 [7]): 76%; growth at 1 µM (SK-MEL-2): 85%; growth at 1 µM (CAKI-1 [8]): 69%; GI50 (HCT-116): 1.76 µM; LC50 (50% lethal concentration) (HCT-116): 8.25 µM; TGI (HCT-116): 3.81 µM; growth at 1 µM (MCF7): 70%; growth at 1 µM (MDA-MB-468): 59%; growth at 10 µM (HL-60): 33%; growth at 10 µM (EKVX): 15%; growth at 10 µM (HOP-92): -33%
COc1ccc(-c2nn3cc(-c4cccc(N)c4)nc3s2)cc1 | -16% | 6.08 µM | 76.6 µM | > 100 µM | 1.74 µM | 6.5 µM | 47.3 µM | 0.743 µM | > 100 µM | 10.9 µM | 7.56 µM | 37.4 µM | > 100 µM | 6% | 24% | 98% | 101% | -31% | -53% | -34% | growth at 100 µM (OVCAR-5): -23%; growth at 0.1 µM (SK-OV-3): 97%; growth at 0.01 µM [6]: 100%; growth at 0.01 µM (A498): 87%; growth at 0.01 µM (DU-145): 101%; growth at 1 µM (A549): 95%; growth at 1 µM (HCT-15): 86%; growth at 1 µM (MDA-MB-435 [7]): 77%; growth at 1 µM (SK-MEL-2): 79%; growth at 1 µM (CAKI-1 [8]): 46%; GI50 (HCT-116): 3.51 µM; LC50 (50% lethal concentration) (HCT-116): 41.4 µM; TGI (HCT-116): 14.2 µM; growth at 1 µM (MCF7): 65%; growth at 1 µM (MDA-MB-468): 68%; growth at 10 µM (HL-60): 19%; growth at 10 µM (EKVX): 2%; growth at 10 µM (HOP-92): -25%

Source: ChEMBL document CHEMBL2146441, “2,6-Disubstituted imidazo[2,1-b][1,3,4]thiadiazoles: search for anticancer agents” (2012)
